Results pooled from the literature.
Lines come from different studies, so protocols differ. pEC50: −log10 of the molar value.
Melanocortin receptor 5: Melanocortin receptor 5 (Mus musculus, UniProt P41149)
GRM4: Metabotropic glutamate receptor 4 (GRM4, Homo sapiens, UniProt Q14833)
Ppara: Peroxisome proliferator-activated receptor alpha (Ppara, Mus musculus, UniProt P23204)

O=C(Nc1ccc(N2C(=O)c3ccccc3C2=O)c(Cl)c1)c1ncccc1Cl
pEC50 (Metabotropic glutamate receptor 1 (GRM1, Homo sapiens, UniProt Q13255); calcium signal; positive allosteric modulator): 5.90

C[C@@H]1NC(=O)[C@H](CCCNC(=N)N)NC(=O)[C@H](Cc2ccccc2)NC(=O)[C@H](Cc2ccccc2)NC(=O)[C@H](CCCNC(=N)N)NC(=O)[C@@H]2CCCN2C(=O)[C@H]2CCCN2C(=O)[C@H](Cc2ccccc2)NC1=O
pEC50 (Melanocortin receptor 5; reporter gene; agonist): < 4.00

COc1ccc(-c2nsc(NC(=O)[C@@H]3C[C@H]3C)c2C)cc1
pEC50 (GRM4; calcium signal; agonist): < 4.60

N=C(N)NCCC[C@H](NC(=O)[C@@H](N)CC(=O)O)C(=O)N[C@@H](Cc1ccccc1)C(=O)NCC(=O)O
pEC50 (Melanocortin receptor 5; reporter gene; agonist): < 4.00

CC(C)(Oc1ccc(C(=O)c2ccc(Cl)cc2)cc1)C(=O)O
pEC50 (Ppara; reporter gene; agonist; luciferase): 4.45

CSCC[C@H](N)C(=O)NCC(=O)N[C@@H](Cc1c[nH]cn1)C(=O)N[C@@H](Cc1ccccc1)C(=O)N[C@@H](CCCNC(=N)N)C(=O)N[C@@H](Cc1c[nH]c2ccccc12)C(=O)O
pEC50 (Melanocortin receptor 5; reporter gene; agonist): 5.35

COC(=O)c1ccc(-n2c(C)cc(C(=O)CSc3ccc(NC(C)=O)cc3)c2C)cc1
pEC50 (GRM4; calcium signal; positive allosteric modulator): 5.48

CCN(C(=O)C1CCN(S(=O)(=O)c2ccc3[nH]ncc3c2)CC1)[C@H](C)c1ccccc1
pEC50 (Muscarinic acetylcholine receptor M4 (CHRM4, Homo sapiens, UniProt P08173); calcium signal; agonist): < 4.52

CCCC[C@H](NC(=O)[C@@H](NC(=O)[C@@H](N)Cc1ccc(O)cc1)C(C)C)C(=O)NCC(=O)N[C@@H](Cc1c[nH]cn1)C(=O)N[C@@H](Cc1ccccc1)C(=O)N[C@@H](CCCN=C(N)N)C(=O)N[C@@H](Cc1c[nH]c2ccccc12)C(=O)N[C@@H](CC(=O)O)C(=O)N[C@@H](CCCN=C(N)N)C(=O)N[C@@H](Cc1ccccc1)C(=O)NCC(=O)O
pEC50 (Melanocortin receptor 5; reporter gene; agonist): 6.85

Cc1nc(-c2ccc(C(F)(F)F)cc2)sc1C(=O)NCc1ccc(OC(C)(C)C(=O)O)cc1
pEC50 (Ppara; reporter gene; agonist; luciferase): 7.01
